Test results taken from ChEMBL document CHEMBL3085696, “Aurora isoform selectivity: design and synthesis of imidazo[4,5-b]pyridine derivatives as highly selective inhibitors of Aurora-A kinase in cells” (J Med Chem, 2013).
Calls of active or inactive are those of the source. The rule behind the calls is not given here.

Key:
Aurora kinase A [1] = target: T1, Aurora kinase A (Homo sapiens, UniProt O14965); experiment: Inhibition of N-terminal HIS-tagged aurora-A (unknown origin) using 5FAM-LRRASLG-CONH2 as substrate after 60 mins
T1 sequence (O14965 whole entry): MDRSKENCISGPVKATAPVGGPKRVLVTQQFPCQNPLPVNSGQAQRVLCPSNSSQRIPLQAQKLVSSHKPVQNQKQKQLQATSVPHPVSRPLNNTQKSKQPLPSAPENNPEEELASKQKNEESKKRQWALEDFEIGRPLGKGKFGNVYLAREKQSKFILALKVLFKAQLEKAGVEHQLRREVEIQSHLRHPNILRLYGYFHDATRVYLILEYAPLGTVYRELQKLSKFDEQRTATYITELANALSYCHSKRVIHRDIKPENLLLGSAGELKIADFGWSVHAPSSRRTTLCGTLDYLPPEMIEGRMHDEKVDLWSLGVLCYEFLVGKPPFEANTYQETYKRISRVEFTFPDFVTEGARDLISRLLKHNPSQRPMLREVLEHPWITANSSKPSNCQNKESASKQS
Summary of the method: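 Aurora-A (5 nM N-terminal His-tagged) incubated with 1.5 μM 5FAM-LRRASLG-CONH2 peptide and 20 μM ATP in 50 mM Tris pH 7.4, 200 mM NaCl, 5 mM MgCl2, 2 mM DTT, 0.1% Tween 20. Runs 60 min at room temperature; EDTA stop. Microfluidic separation of product from substrate. Duplicate 8-point curves, 0.25 pM–200 μM final, 1–2% DMSO. IC50 from four-parameter logistic fit.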

Aurora kinase B [2] = target: T2, Aurora kinase B (Homo sapiens, UniProt Q96GD4); experiment: Inhibition of full-length aurora-B (unknown origin) using 5FAMLRRASLG-CONH2 as substrate after 60 mins
Summary of the method: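 Full-length Aurora-B/INCENP complex (1 nM) incubated with 1.5 μM 5FAM-LRRASLG-CONH2 peptide and 15 μM ATP in Tris pH 7.4 buffer with NaCl, MgCl2, DTT, Tween 20. Runs 60 min at room temperature, then EDTA stop. Microfluidic mobility-shift readout of percent conversion. Duplicate 8-point curves, 0.25 pM–200 μM final. IC50 by four-parameter logistic fit.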

Aurora kinase A [3] = target: T1, Aurora kinase A; experiment: Inhibition of autophosphorylation of N-terminal Myc tagged aurora-A at T288 in human HeLa cells after 2 hrs; format: cell-based
Summary of the method: (§1)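 Cells transfected with Myc-tagged Aurora-A (wild type or T217E, L215R, R220K mutants) and treated with inhibitor concentrations for 2 h. Lysed in LDS buffer; SDS-type PAGE and western blot. Blots probed for P-T288 (Aurora-A autophosphorylation) and phospho-histone H3 S10 (Aurora-B substrate). Blots quantified; IC50 derived; ratio taken as H3 IC50 over T288 IC50.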

Aurora kinase B [4] = target: T2, Aurora kinase B; experiment: Inhibition of N-terminal Myc tagged aurora-B-mediated histone H3 phosphorylation at S10 in human HeLa cells after 2 hrs; format: cell-based; summary of the method: as §1
HeLa = experiment: Selectivity ratio of IC50 for aurora-B-mediated histone H3 phosphorylation at S10 in human HeLa cells to IC50 for autophosphorylation of N-terminal Myc tagged aurora-A at T288 in human HeLa cells; format: cell-based; summary of the method: as §1
Homo sapiens = species: Homo sapiens; experiment: Selectivity ratio of IC50 for aurora-B (unknown origin)-mediated histone H3 phosphorylation at S10 to IC50 for autophosphorylation of N-terminal Myc tagged aurora-A at T288 (unknown origin); summary of the method: as §1
Aurora kinase B [5] = target: T2, Aurora kinase B; experiment: Inhibition of N-terminal Myc tagged aurora-B (unknown origin)-mediated histone H3 phosphorylation at S10 after 2 hrs; summary of the method: as §1
Aurora kinase A [6] = target: T1, Aurora kinase A; experiment: Inhibition of autophosphorylation of N-terminal Myc tagged aurora-A at T288 (unknown origin) after 2 hrs; summary of the method: as §1
[7] = target: Vascular endothelial growth factor receptor 1 (Homo sapiens) (UniProt P17948); experiment: Inhibition of VEGFR1 (unknown origin) at 1 uM
Summary of the method: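 110-kinase panel profiling, compounds tested at 1 μM, read as percent inhibition.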

[8] = target: T3, Aurora kinase A (Homo sapiens) (UniProt O14965); conditions: HCT-116, 1.5 uM
T3 sequence (whole entry): T1 sequence (O14965 whole entry)

Aurora kinase B [9] = target: T2, Aurora kinase B; conditions: HCT-116, 25 to 50 uM
Aurora kinase A [10] = target: T1, Aurora kinase A; experiment: Inhibition of autophosphorylation of N-terminal Myc tagged aurora-A at T288 in human HCT116 cells after 2 hrs; format: cell-based, HCT-116; summary of the method: as §1
Aurora kinase B [11] = target: T2, Aurora kinase B; experiment: Inhibition of N-terminal Myc tagged aurora-B-mediated histone H3 phosphorylation at S10 in human HCT116 cells after 2 hrs; format: cell-based, HCT-116
Summary of the method: (§2)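 Cells transfected with N-terminal Myc-tagged Aurora-A (wild type or T217E, L215R or R220K mutant, made by Quikchange mutagenesis), then exposed to a range of inhibitor concentrations for 2 h. Lysed in LDS sample buffer, sonicated, boiled, run on LDS-PAGE and blotted to nitrocellulose. Probed with anti-P-T288 (Aurora-A autophosphorylation) and anti-P-histone H3 S10 (Aurora-B substrate) antibodies. Blots quantified and IC50 fitted.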

[12] = Metabolic stability in human liver microsomes at 10 uM after 30 mins; format: ADME; conditions: read-out: Stability
Summary of the method: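 Mixed-gender pooled human liver microsomes (1 mg/mL) incubated with compound at 10 μM plus NADPH 1 mM, UDPGA 2.5 mM and MgCl2 3 mM in 10 mM PBS at 37 °C, for 0 and 30 min. Cofactor-free controls included. Percent remaining measured by LC/MS.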

Aurora kinase A [13] = target: Aurora kinase A (Homo sapiens, UniProt O14965, T217E); experiment: Inhibition of autophosphorylation of aurora-A T217E mutant at T288 in human HCT116 cells after 2 hrs; format: cell-based, HCT-116; summary of the method: as §2
Aurora kinase A [14] = target: T1, Aurora kinase A; experiment: Inhibition of autophosphorylation of N-terminal Myc tagged wild type aurora-A at T288 in human HCT116 cells after 2 hrs; format: cell-based, HCT-116; summary of the method: as §2
[15] = Metabolic stability in CD1 mouse liver microsomes at 10 uM after 30 mins; format: ADME, Microsome; conditions: read-out: Stability
Summary of the method: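 Compound at 10 μM incubated with male CD1 mouse liver microsomes (1 mg/mL protein) plus NADPH 1 mM, UDPGA 2.5 mM and MgCl2 3 mM in 10 mM PBS at 37 °C, for 0 and 30 min. Controls omit cofactors. Percent remaining measured by LC/MS.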

Aurora kinase A [16] = target: Aurora kinase A (Homo sapiens, UniProt O14965, R220K); experiment: Inhibition of autophosphorylation of aurora-A R220K mutant at T288 in human HCT116 cells after 2 hrs; format: cell-based, HCT-116; summary of the method: as §2
Aurora kinase A [17] = target: Aurora kinase A (Homo sapiens, UniProt O14965, L215R); experiment: Inhibition of autophosphorylation of aurora-A L215R mutant at T288 in human HCT116 cells after 2 hrs; format: cell-based, HCT-116; summary of the method: as §2
Mus musculus = experiment: Oral bioavailability in Balb/C mouse at 5 mg/kg; format: ADME, organism-based; conditions: in vivo
Summary of the method: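 Female Balb/C mice given 5 mg/kg po or iv in 10% DMSO/5% Tween 20 in saline. Terminal cardiac-puncture plasma taken at 5, 15, 30 min and 1, 2, 4, 6, 24 h. Methanol precipitation with olomoucine internal standard. Analysis by LC/MS (ESI+ MRM).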

T2 sequence (Q96GD4 whole entry): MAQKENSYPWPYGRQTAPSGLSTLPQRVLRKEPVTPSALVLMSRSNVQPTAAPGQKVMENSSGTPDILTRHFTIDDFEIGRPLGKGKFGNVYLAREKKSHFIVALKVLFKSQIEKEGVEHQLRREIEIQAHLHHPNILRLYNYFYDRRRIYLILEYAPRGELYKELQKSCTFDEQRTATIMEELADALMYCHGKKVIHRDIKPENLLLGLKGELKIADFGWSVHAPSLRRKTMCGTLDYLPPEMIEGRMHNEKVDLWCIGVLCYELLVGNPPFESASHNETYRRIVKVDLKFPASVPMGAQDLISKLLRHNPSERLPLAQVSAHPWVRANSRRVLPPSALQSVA
Sequence of Aurora kinase A (Homo sapiens, UniProt O14965, T217E) (O14965 whole entry I57V/T217E): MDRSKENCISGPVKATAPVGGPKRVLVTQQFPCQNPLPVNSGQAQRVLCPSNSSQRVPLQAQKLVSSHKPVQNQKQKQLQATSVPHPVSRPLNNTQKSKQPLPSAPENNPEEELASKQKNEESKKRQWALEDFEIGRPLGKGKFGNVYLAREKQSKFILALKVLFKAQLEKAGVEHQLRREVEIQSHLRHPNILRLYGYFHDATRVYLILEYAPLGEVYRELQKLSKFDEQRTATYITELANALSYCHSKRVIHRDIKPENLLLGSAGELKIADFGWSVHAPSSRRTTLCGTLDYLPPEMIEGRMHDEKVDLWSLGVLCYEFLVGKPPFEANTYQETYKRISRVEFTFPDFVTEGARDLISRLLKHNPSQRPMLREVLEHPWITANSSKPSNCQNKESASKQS
Sequence of Aurora kinase A (Homo sapiens, UniProt O14965, R220K) (O14965 whole entry I57V/R220K): as the sequence (O14965 whole entry I57V/T217E) above, with E217T, R220K counted along it
Sequence of Vascular endothelial growth factor receptor 1 (Homo sapiens) (P17948 whole entry): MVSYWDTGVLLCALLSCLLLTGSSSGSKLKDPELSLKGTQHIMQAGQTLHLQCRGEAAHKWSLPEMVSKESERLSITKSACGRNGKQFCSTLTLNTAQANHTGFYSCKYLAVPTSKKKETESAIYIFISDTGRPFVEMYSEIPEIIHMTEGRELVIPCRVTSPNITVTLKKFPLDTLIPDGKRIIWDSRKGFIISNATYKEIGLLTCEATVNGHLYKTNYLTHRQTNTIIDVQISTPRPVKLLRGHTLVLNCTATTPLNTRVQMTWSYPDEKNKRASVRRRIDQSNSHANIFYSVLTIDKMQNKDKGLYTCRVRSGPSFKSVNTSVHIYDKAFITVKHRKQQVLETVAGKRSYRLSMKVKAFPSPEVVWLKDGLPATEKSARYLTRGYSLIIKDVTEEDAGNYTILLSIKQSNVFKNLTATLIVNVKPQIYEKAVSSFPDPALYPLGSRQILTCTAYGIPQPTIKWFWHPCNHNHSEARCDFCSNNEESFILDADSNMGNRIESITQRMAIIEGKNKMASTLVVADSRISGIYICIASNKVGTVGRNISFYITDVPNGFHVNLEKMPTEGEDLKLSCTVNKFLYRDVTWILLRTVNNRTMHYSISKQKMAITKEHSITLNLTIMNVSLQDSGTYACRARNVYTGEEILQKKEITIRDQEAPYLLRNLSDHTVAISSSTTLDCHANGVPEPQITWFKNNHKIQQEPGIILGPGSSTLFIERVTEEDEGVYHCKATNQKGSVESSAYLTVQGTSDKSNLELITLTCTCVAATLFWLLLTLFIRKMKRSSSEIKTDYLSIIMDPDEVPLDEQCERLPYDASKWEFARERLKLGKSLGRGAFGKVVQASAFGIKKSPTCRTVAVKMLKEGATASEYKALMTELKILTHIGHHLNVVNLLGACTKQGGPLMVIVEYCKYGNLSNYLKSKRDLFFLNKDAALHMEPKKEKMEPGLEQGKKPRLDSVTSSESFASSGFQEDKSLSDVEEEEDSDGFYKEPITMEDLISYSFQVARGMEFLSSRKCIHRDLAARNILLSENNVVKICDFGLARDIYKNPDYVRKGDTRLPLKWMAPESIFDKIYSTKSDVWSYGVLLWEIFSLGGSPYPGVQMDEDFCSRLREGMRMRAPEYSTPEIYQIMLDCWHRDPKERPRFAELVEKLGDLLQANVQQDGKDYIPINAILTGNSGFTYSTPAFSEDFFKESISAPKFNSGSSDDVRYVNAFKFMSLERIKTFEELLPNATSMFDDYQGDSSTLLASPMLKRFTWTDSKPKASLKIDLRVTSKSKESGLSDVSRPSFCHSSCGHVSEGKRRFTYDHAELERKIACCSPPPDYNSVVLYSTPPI
Sequence of Aurora kinase A (Homo sapiens, UniProt O14965, L215R) (O14965 whole entry I57V/L215R): as the sequence (O14965 whole entry I57V/T217E) above, with L215R, E217T counted along it

SMILES	IC50 (Aurora kinase A [1])	IC50 (Aurora kinase B [2])	other results
Cc1nn(C)cc1-c1nc2c(Oc3ccc(C(=O)Nc4cccnc4)cc3)c(Cl)cnc2[nH]1	58 nM	1680 nM	IC50 (Aurora kinase A [3]): 280 nM; IC50 (Aurora kinase B [4]): 19700 nM; Ratio IC50 (HeLa): 70
COc1ccc(-c2[nH]c3ncc(Cl)cc3c2-c2cccc(CNS(C)(=O)=O)c2)cc1	1940 nM	7100 nM	–
Cc1nn(C)cc1-c1nc2c(Nc3ccc(C(=O)Nc4ccccc4)cc3)c(Cl)cnc2[nH]1	75 nM	4120 nM	Ratio IC50 (Homo sapiens): 58; IC50 (Aurora kinase B [5]): 18600 nM; IC50 (Aurora kinase A [6]): 320 nM
COc1ccc(-c2[nH]c3ncc(Cl)cc3c2-c2cccc(CNC(C)=O)c2)cc1	743 nM	1090 nM	–
CC(=O)N[C@@H]1CCN(c2c(Cl)cnc3[nH]c(-c4cn(C)nc4C)nc23)C1	4 nM	2 nM	–
Cc1nn(C)cc1-c1nc2ncc(Cl)c(N3CCC[C@@H](CNS(C)(=O)=O)C3)c2[nH]1	7 nM	17 nM	–
Cc1nn(C)cc1-c1nc2c(N3CCC[C@H](CNS(C)(=O)=O)C3)c(Cl)cnc2[nH]1	5 nM	8 nM	–
Cc1nn(C)cc1-c1nc2c(N3CCC[C@H](CN(C)S(C)(=O)=O)C3)c(Cl)cnc2[nH]1	5 nM	9 nM	–
Cc1nn(C)cc1-c1nc2c(Oc3ccc(C(=O)NC4CCC4)cc3)c(Cl)cnc2[nH]1	–	–	inhibition [7]: > 80%; inhibition [8]: Active; inhibition (Aurora kinase B [9]): Active; Ratio IC50 (HeLa): 346
Cc1nn(C)cc1-c1nc2ncc(Cl)c(Oc3ccc(C(=O)N4CCCC4)cc3)c2[nH]1	45 nM	1820 nM	–
O=C(Nc1ccccc1)c1ccc(Oc2c(Cl)cnc3nc[nH]c23)cc1	25800 nM	–	–
CC(=O)N[C@H]1CCN(c2c(Cl)cnc3[nH]c(-c4cn(C)nc4C)nc23)C1	270 nM	80 nM	–
CC(=O)NCc1cccc(-c2c(-c3cnn(C)c3)[nH]c3ncc(Cl)cc23)c1	118 nM	97 nM	–
CC(=O)NC[C@@H]1CCN(c2c(Cl)cnc3nc(-c4cn(C)nc4C)[nH]c23)C1	9 nM	7 nM	–
Cc1cc(NC(=O)c2ccc(Oc3c(Cl)cnc4nc(-c5cn(C)nc5C)[nH]c34)cc2)on1	71 nM	693 nM	IC50 (Aurora kinase A [10]): 95 nM; IC50 (Aurora kinase B [11]): 4930 nM
Cc1nn(C)cc1-c1nc2c(N(C)Cc3ccccc3)c(Cl)cnc2[nH]1	255 nM	169 nM	–
Cc1nn(C)cc1-c1nc2ncc(Cl)c(Oc3ccc(C(=O)Nc4ccncc4)cc3)c2[nH]1	190 nM	3450 nM	IC50 (Aurora kinase A [3]): 580 nM; IC50 (Aurora kinase B [4]): 19700 nM
Cn1cc(-c2[nH]c3ncc(Cl)cc3c2-c2cccc(CNS(C)(=O)=O)c2)cn1	211 nM	441 nM	–
Cc1nn(C)cc1-c1nc2c(Oc3ccc(C(=O)NCc4ccccc4)cc3)c(Cl)cnc2[nH]1	204 nM	3910 nM	–
Cc1nn(C)cc1-c1nc2c(Oc3ccc(C(=O)Nc4ccccc4)cc3)ccnc2[nH]1	618 nM	–	–
Cc1nn(C)cc1-c1nc2c(Oc3ccc(C(=O)Nc4ccncc4)cc3)c(Cl)cnc2[nH]1	–	–	Ratio IC50 (HeLa): 34
Cc1nn(C)cc1-c1nc2ncc(Cl)c(Oc3ccc(C(=O)NC4CCC4)cc3)c2[nH]1	15 nM	3050 nM	remaining at 0.5 h, 10 µM [12]: 22%; IC50 (Aurora kinase A [13]): 2290 nM; IC50 (Aurora kinase A [14]): 36 nM; remaining at 0.5 h, 10 µM [15]: 28%; IC50 (Aurora kinase A [16]): 42 nM; IC50 (Aurora kinase A [17]): 43 nM; IC50 (Aurora kinase A [3]): 70 nM; IC50 (Aurora kinase B [4]): 24200 nM; F (Mus musculus): 14%
